Measurements gathered from unrelated publications.
Each line is one published result; the experiments were not run side by side.
Observed: cell growth or viability

Compound | cell line | technique | tested at | time | measurement | result
C[C@H]1CNCCCN1c1nccc(-c2noc([C@@]3(C)CCCc4sc(N)c(C#N)c43)n2)n1 | NCI-H727 |  |  | 5 days | EC50 | > 1000 nM
O=c1cc(OCc2cc(-c3ccccc3)no2)c2ccccc2o1 | DND41 | MTS |  | 72 h | IC50 | > 100000 nM
C#CCNC(=O)c1c(-c2ccc(OC)cc2)oc2ccc(O)c(CN3CCCCC3)c12 | J774.A1 | resazurin |  | 18 h | IC50 | 27800 nM
CCOc1ccc(-c2cc(C(=O)O)c(-c3ccc(Cl)cc3)o2)cc1 | WM 266-4 | MTT |  | 48 h | EC50 | 87000 nM
C[C@H]1CNCCCN1c1nccc(-c2noc3c2CCC[C@@]32CCCc3sc(N)c(C#N)c32)n1 | NCI-H727 |  |  | 5 days | EC50 | 399 nM
COc1cccc2c1C(=O)c1c(O)c3c(c(O)c1C2=O)C[C@@](O)(C(=O)CO)C[C@@H]3O[C@H]1C[C@H](N)[C@H](O)[C@H](C)O1 | SU-DHL10 | ATP luminescence |  | 72 h | IC50 | 320 nM
CCOC(=O)c1c(-c2ccc(OC)cc2)oc2ccc(OCc3cn(Cc4ccccc4)nn3)c(CN3CCCCC3)c12 | J774.A1 | resazurin |  | 18 h | IC50 | 37900 nM
FC(F)(F)c1ccc(-c2cc(CNc3cccc4cccnc34)on2)cc1 | DND41 | MTS |  | 72 h | IC50 | 82300 nM
C[C@H](Oc1nccc(-c2noc3c2CCC[C@@]32CCCc3sc(N)c(C#N)c32)n1)[C@@H]1CCCN1C | NCI-H727 |  |  | 5 days | EC50 | 109 nM
N/C(=N\O)c1ccc(-c2cc(CNc3cccc4cccnc34)on2)cc1 | DND41 | MTS |  | 72 h | IC50 | 2300 nM
Cc1nc(Nc2ncc(C(=O)Nc3c(C)cccc3Cl)s2)cc(N2CC[C@H](O)C2)n1 | JeKo-1 | ATP luminescence | 10 µM | 72 h | inhibition | 37%
C[C@H]1CN(C)CCN1c1nccc(-c2noc3c2CCC[C@@]32CCCc3sc(N)c(C#N)c32)n1 | NCI-H727 |  |  | 5 days | EC50 | 304 nM
FC(F)(F)c1cc(OCc2cc(-c3ccc(Cl)cc3Cl)no2)c2ccccc2n1 | DND41 | MTS |  | 72 h | IC50 | > 100000 nM
